The target in data set [1] is T1, Amine oxidase [flavin-containing] A (Homo sapiens, UniProt P21397).
T1 sequence (P21397 whole entry): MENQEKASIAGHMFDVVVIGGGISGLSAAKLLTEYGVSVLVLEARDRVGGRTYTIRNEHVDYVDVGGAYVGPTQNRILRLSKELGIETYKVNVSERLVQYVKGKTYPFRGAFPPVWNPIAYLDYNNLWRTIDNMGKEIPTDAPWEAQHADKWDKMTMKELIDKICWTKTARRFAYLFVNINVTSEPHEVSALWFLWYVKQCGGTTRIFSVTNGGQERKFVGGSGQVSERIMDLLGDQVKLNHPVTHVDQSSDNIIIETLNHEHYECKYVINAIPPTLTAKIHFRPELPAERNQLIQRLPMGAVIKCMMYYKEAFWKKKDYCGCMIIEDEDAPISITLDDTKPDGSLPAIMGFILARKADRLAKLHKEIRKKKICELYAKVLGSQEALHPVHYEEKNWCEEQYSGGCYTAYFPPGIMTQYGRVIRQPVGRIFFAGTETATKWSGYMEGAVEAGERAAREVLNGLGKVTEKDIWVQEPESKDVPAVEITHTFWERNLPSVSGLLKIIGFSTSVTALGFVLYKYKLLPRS
Briefly: Inhibition of human recombinant MAO-A expressed in baculovirus-infected insect cells after 1 hr by two-step bioluminescent assay.

The target in data set [2] is T2, Amine oxidase [flavin-containing] B (Homo sapiens, UniProt P27338).
T2 sequence (P27338 whole entry): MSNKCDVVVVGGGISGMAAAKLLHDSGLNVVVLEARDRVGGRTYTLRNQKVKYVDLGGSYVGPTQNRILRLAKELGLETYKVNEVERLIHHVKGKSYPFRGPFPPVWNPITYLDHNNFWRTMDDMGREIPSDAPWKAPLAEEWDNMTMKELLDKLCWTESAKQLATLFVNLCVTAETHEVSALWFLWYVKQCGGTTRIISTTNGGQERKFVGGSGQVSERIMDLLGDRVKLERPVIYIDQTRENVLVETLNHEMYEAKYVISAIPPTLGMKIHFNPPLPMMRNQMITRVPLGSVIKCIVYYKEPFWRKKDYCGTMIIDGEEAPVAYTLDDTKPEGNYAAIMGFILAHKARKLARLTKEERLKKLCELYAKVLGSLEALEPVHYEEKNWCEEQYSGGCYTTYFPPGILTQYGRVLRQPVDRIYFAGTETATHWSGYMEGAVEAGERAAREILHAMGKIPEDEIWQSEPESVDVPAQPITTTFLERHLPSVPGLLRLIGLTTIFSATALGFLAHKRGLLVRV
Description: (§1) Inhibition of human recombinant MAO-B expressed in baculovirus-infected insect cells at 1 uM after 1 hr by two-step bioluminescent assay. The settings on record: 1 h, 1 µM. In outline:
(§2)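 Recombinant human MAO-B from baculovirus-infected insect cell microsomes (0.5 U/mg final) preincubated 2 min 30 s with compound, then luminogenic substrate at 15 µM final, 1 h at 37 °C. Luciferin detection reagent stops the reaction and luminescence is read after 20 min. Hepes 100 mM pH 7.5, 5% glycerol, 12.5% DMSO. Tested in triplicate; % inhibition from signal relative to no-compound control.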

Data set [3] addresses T3, MAO-B (amine oxidase [flavin-containing] B) (Homo sapiens, UniProt P27338).
T3 sequence (P27338 whole entry): T2 sequence (P27338 whole entry)
The data set is described as §1. Put shortly: as §2

In data set [4] the target is T2, Amine oxidase [flavin-containing] B. Description: Inhibition of human recombinant MAO-B expressed in baculovirus-infected insect cells after 1 hr by two-step bioluminescent assay. Put shortly:
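Recombinant human MAO-B microsomes from baculovirus-infected insect cells, 0.5 U/mg final. Enzyme preincubated with compound 2 min 30 s at 37 °C, then luminogenic luciferin-derivative substrate added (15 µM final). Luciferin detection reagent stops the reaction; luminescence read 20 min later. Buffer 100 mM Hepes pH 7.5 with 5% glycerol, DMSO 12.5% final. Screened at 10 and 1 µM in triplicate; IC50 from sigmoidal fit.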

Each structure is given as a SMILES string.

As for `Cc1nccc2c1[nH]c1cc(OCCO)ccc12`, the inhibition constant (Ki) in data set [1] turned out to be 28.4 nM. For the same compound, the “inhibition (INH)” value in data set [2] is given as “Not Active”. Turning to `C=CCOc1ccc2c(c1)[nH]c1c(C)nccc12`, in data set [1], the Ki is 5 nM. Besides, the “inhibition (INH)” value in data set [2] was “Not Active”. For the compound `Cc1nccc2c1[nH]c1cc(OCC(C)C)ccc12`, the Ki in data set [1] was determined as 3.9 nM. Further, the inhibition at 1 h, 1 µM in data set [3] was determined as 14%. For `COCCOc1ccc2c(c1)[nH]c1c(C)nccc12`, the Ki in data set [1] turned out to be 29.5 nM. The “inhibition (INH)” value in data set [2] is listed as “Not Active”. `Cc1nccc2c1[nH]c1cc(OCCCC(F)(F)F)ccc12`: the inhibitory constant (Ki) in data set [1] was determined as 3.6 nM. Further, in data set [3], the inhibition at 1 h, 1 µM is 24%. As for `Cc1nccc2c1[nH]c1cc(OCC3CCCCC3)ccc12`, the values for the inhibitory constant (Ki) in data set [4] and in data set [1] were 222 nM and 4.3 nM, respectively.

For `Cc1nccc2c1[nH]c1cc(OCc3ccccc3)ccc12`, the Ki in data set [1] is 12.6 nM. In addition, the inhibition at 1 h, 1 µM in data set [3] was found to be 42%. On to `Cc1nccc2c1[nH]c1cc(OCCc3ccccc3)ccc12`, for which, in data set [1], the Ki is 5 nM. Moreover, the inhibition at 1 h, 1 µM in data set [3] came to 39%.

With `Cc1nccc2c1[nH]c1cc(OCc3ccccn3)ccc12`, the inhibitory constant (Ki) in data set [1] was determined as 500 nM. For the same compound, the “inhibition (INH)” value in data set [2] is recorded as “Not Active”.

For the compound `Cc1nccc2c1[nH]c1cc(OCc3cccnc3)ccc12`, the Ki in data set [1] turned out to be 24.9 nM. Further, the “inhibition (INH)” value in data set [2] is “Not Active”. Regarding `Cc1nccc2c1[nH]c1cc(OCc3ccncc3)ccc12`, the Ki in data set [1] turned out to be 35.4 nM. The “inhibition (INH)” value in data set [2] was “Not Active”.

As to `Cc1nccc2c1[nH]c1cc(OCc3ccc4ccccc4c3)ccc12`, the Ki in data set [1] is 100 nM. Besides, the “inhibition (INH)” value in data set [2] is on record as “Not Active”. Turning to `Cc1nccc2c1[nH]c1cc(OCCN(C)C)ccc12`, in data set [1], the Ki stood at 1020 nM. Moreover, the “inhibition (INH)” value in data set [2] is “Not Active”. On to `Cc1nccc2c1[nH]c1cc(OCCCN(C)C)ccc12`, for which, in data set [1], the inhibitory constant (Ki) is 684 nM. Besides, in data set [2], the “inhibition (INH)” value is “Not Active”. In the case of `Cc1nccc2c1[nH]c1cc(OCCN3CCOCC3)ccc12`, the inhibition constant Ki in data set [1] is 256 nM. Also, the “inhibition (INH)” value in data set [2] is reported as “Not Active”. In the case of `COc1ccc2c(c1)[nH]c1c(C)nccc12` [HARMINE], the Ki in data set [4] amounted to 121000 nM.

The values are drawn from ChEMBL document CHEMBL1641453, “Synthesis and evaluation of β-carboline derivatives as potential monoamine oxidase inhibitors” (Bioorg Med Chem, 2011).
